We go through 3 compounds from PMC8570090 (Bioorganic & medicinal chemistry letters, 2020).

Series [1] is described as follows: Stability of PI-103BE. Format: in vitro ADME. The note with it: species found after treatment with PI-103BE (9); for Fraction in culture medium: all time points.
Series [2] can be described thus: Single dose pharmacokinetics in mice, intraperitoneal injection. Format: in vivo.
The nature of series [3]: Single dose pharmacokinetics in mice, oral gavage. The note with it: single oral dose 10 mg/kg. Format: in vivo. The gist of the method:
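Female ovariectomized Nu/Nu mice, 4–6 weeks old (n = 5), received a single 10 mg/kg dose by gavage in 5% DMSO/40% PEG 400/55% saline. Orbital-sinus blood was drawn at 0.5, 1, 3, 8 and 24 h, with one sampling per group, into EDTA. Plasma was separated at 4 °C and frozen at −80 °C. Drug and metabolites were quantified by C18 UHPLC–MS (formic acid water/acetonitrile gradient).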

Series [4] concerns human lung carcinoma A549. Nature of the series: In vitro antiproliferative assay. It counts as cell-based. The note with it: Fig. 5. The gist of the method: (§1)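 Cells seeded at 50,000 per well in DMEM with 5% FBS. Exposed for 4 days to test compound at 6 concentrations, with DMSO vehicle and a reference compound as positive control. Cell numbers counted on a Coulter counter. Survival ratio is treated over vehicle cell number. IC50 taken from dose-response curves. Run in triplicate, mean ± SD.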

The subject of series [5] is human breast adenocarcinoma MDA-MB-231. The series can be described thus: In vitro antiproliferative assay. It counts as cell-based. The note with it: Fig. 5. The gist of the method:
as §1

Series [6] relates to human cervical cancer HeLa. The series can be described thus: In vitro antiproliferative assay. Format: cell-based. The settings on record: Fig. 5. The gist of the method:
as §1

The test system of series [7] is human prostate carcinoma 22Rv1. The series can be described thus: In vitro antiproliferative assay. The settings on record: Fig. 5. It counts as cell-based. The method in brief:
as §1

Series [8] relates to panel of cancer cell lines. Nature of the series: In vitro antiproliferative activity, panel of six cancer cell lines. Format: cell-based, human. The settings on record: IC50 ratio across A549, MDA-MB-231, HeLa, 22Rv1, PC-3, SKOV-3. The method in brief:
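Cells plated at 50,000 per well in DMEM with 5% FBS and exposed for 4 days to test compound at 6 doses. DMSO served as vehicle control and the parent inhibitor as positive control. Cells were counted on a Coulter counter. Survival ratio is treated over vehicle cell number, and IC50 is taken from dose-response curves. Run in triplicate, mean ± SD.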

`Oc1cccc(-c2nc(N3CCOCC3)c3oc4ncccc4c3n2)c1` [PI-103 (7), 3-(4-Morpholinopyrido[3′,2′:4,5]furo[3,2-d]pyrimidin-2-yl)phenol, reference compound]: the “Fraction of total drug content in cell culture media” value (“Fraction of total drug content” below) in series [1] (0.5 h) was 2.02%; in series [1] (1 h) it was 2.52%; in series [1] (3 h), 3.30%; in series [1] (8 h) it was 3.27%; in series [1] (24 h), 3.81%. The “Fraction in culture medium” value in series [1] was below 4%. Moreover, the “Peak plasma concentration of PI-103, times lower than after i.p. PI-103BE” value in series [2] (10 mg/kg IP, 7-treated vs PI-103BE-treated) came to 10 times. Further, the “Oral bioavailability” value in series [3] was “no oral bioavailability”.

Turning to `OB(O)c1cccc(-c2nc(N3CCOCC3)c3oc4ncccc4c3n2)c1` [PI-103BA (10), (3-(4-Morpholinopyrido[3′,2′:4,5]furo[3,2-d]pyrimidin-2-yl)phenyl)boronic acid], the “Antiproliferative activity” value in series [4], in series [5], in series [6] and in series [7] was “dose dependent antiproliferative activities” throughout. For the same compound, the “Fraction of total drug content” value in series [1] (0.5 h) stood at 97.95%; in series [1] (3 h) it was 96.70%; in series [1] (8 h), 96.73%; in series [1] (24 h), 96.19%. Moreover, in series [1], the “Fraction in culture medium” value is reported as above 95%.

Take `CC1(C)OB(c2cccc(-c3nc(N4CCOCC4)c4oc5ncccc5c4n3)c2)OC1(C)C` [PI-103BE (9), 4-Morpholino-2-(3-(4,4,5,5-tetramethyl-1,3,2-dioxaborolan-2-yl)phenyl)pyrido[3′,2′:4,5] furo[3,2-d]pyrimidine]: the “Fraction of total drug content” value came to 1.61% in series [1] (0.5 h); 0.32% in series [1] (1 h); 0% in series [1] (3 h); 0% in series [1] (8 h); 0% in series [1] (24 h). In addition, the “Concentration in cell culture media” value in series [1] (3 h), in series [1] (8 h) and in series [1] (24 h) was 0 nM in each case. The PI-103BE in plasma result in series [2] (10 mg/kg IP of labelled compound, analyte PI-103BE) is recorded as “no PI-103BE was detected in plasma”. Besides, the “Times less potent than PI-103 (7)” value in series [8] is 3 ~ 24 times.
